According to ChEMBL document CHEMBL1135731, “Synthesis and nicotinic binding studies on enantiopure diazine analogues of the novel (2-chloro-5-pyridyl)-9-azabicyclo[4.2.1]non-2-ene UB-165” (J Med Chem, 2002):

Legend:
[1] = biological target: Neuronal acetylcholine receptor; alpha4/beta2 (Rattus norvegicus, UniProt P09483+P12390); assay: Binding affinity to Nicotinic acetylcholine receptor alpha4-beta2 using +/-[3H]epibatidine as radioligand in rat brain; format: tissue-based
In short: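 Crude synaptic P2 membranes from Sprague–Dawley rat forebrain (cerebellum and medulla excluded), washed in HEPES-salt buffer pH-unspecified (HEPES 15 mM, NaCl 120 mM, KCl 5.4 mM, MgCl2 0.8 mM, CaCl2 1.8 mM). Mean ± SEM, n = 3-5.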

[2] = biological target: Neuronal acetylcholine receptor subunit alpha-7 (Rattus norvegicus, UniProt Q05941); assay: Binding affinity to subtype Nicotinic acetylcholine receptor alpha7 using [3H]-MLA as radioligand in rat brain; format: tissue-based
In short: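 Rat brain membrane fractions in HEPES-salt solution, competition against [3H]MLA at 22 °C. Nonspecific binding defined with 1 μM MLA. […] Mean ± SEM of 3-5 independent experiments.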

Chain of Neuronal acetylcholine receptor; alpha4/beta2 (P09483 whole entry): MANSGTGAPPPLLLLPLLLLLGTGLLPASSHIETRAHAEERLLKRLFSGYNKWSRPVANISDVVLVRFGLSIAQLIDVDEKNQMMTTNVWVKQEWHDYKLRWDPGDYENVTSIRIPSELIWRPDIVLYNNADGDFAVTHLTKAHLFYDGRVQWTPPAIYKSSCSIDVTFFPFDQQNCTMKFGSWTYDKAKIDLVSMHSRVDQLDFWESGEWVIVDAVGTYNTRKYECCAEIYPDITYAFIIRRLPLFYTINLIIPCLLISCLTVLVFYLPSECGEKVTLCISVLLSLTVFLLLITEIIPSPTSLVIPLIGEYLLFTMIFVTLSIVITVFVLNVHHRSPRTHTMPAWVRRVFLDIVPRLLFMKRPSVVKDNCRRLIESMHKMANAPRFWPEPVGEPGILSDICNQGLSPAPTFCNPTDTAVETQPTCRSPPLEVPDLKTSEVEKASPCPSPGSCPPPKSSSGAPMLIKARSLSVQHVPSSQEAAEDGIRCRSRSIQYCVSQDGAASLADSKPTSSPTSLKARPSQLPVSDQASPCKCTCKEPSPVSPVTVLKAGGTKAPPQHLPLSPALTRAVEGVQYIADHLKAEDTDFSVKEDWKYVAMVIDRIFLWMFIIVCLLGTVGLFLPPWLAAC
Chain of Neuronal acetylcholine receptor; alpha4/beta2 (P12390 whole entry): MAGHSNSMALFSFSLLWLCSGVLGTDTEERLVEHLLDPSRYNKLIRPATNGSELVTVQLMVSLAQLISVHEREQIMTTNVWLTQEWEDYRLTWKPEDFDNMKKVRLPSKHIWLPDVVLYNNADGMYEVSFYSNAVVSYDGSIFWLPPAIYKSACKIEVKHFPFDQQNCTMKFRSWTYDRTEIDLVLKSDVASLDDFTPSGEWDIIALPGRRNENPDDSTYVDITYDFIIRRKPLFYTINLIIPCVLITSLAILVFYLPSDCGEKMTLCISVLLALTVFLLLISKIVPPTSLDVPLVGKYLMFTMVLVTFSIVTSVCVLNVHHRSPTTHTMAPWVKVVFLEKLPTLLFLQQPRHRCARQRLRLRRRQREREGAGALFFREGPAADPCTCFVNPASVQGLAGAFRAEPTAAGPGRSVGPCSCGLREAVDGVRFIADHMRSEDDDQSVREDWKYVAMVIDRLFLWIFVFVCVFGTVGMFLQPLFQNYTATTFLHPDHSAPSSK
Chain of Neuronal acetylcholine receptor subunit alpha-7 (Q05941 whole entry): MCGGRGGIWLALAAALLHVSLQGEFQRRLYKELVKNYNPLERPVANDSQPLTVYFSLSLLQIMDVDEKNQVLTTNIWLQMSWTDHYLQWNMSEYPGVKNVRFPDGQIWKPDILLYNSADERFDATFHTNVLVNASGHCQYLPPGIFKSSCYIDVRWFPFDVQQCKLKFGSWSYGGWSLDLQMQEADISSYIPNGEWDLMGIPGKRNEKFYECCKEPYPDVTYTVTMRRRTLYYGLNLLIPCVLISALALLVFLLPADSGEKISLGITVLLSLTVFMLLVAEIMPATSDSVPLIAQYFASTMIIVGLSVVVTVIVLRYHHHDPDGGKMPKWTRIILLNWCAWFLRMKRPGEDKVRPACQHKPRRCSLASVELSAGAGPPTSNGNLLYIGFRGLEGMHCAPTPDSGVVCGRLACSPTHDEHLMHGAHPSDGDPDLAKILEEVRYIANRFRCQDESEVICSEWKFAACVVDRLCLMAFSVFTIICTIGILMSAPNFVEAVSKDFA

SMILES	Ki [1]	Ki [2]
C1=C(c2cnccn2)C2CC[C@H](CC1)N2	12 nM	250 nM
C1=C(c2cncnc2)C2CC[C@H](CC1)N2	0.14 nM	10.7 nM
Clc1ccc(C2=CCC[C@H]3CCC2N3)cn1	–	12 nM
C1=C(c2ccnnc2)C2CC[C@H](CC1)N2	19 nM	> 10 nM
C1=C(c2cccnc2)C2CC[C@H](CC1)N2	0.051 nM	0.95 nM
